These results are taken from ChEMBL document CHEMBL1123779, “Modifications of primaquine as antimalarials. 4. 5-Alkoxy derivatives of primaquine” (J Med Chem, 1987).

Each structure is given as a SMILES string.

In data set [1] the test system is Plasmodium cynomolgi. Put plainly: Cures in Plasmodium cynomolgi infected Rhesus monkeys (Macaca mulatta) on 1 mg/kg/day after 7 days; cured 0 of 2. The class given is functional.
Data set [2] has as its system Plasmodium cynomolgi. Put plainly: Cures in Plasmodium cynomolgi infected Rhesus monkeys (Macaca mulatta) on 10.0 mg/kg/day after 7 days; cured 2 of 2. It is filed as functional.
Data set [3] has as its system Mus musculus. Description: Suppressive blood schizonticidal antimalarial activity evaluated in the trophozoite-induced Plasmodium berghei infection in mice (Mus musculus) at a dose 640 mg/kg given as no. of cures. The class given is functional. The procedure, abridged:
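Run at the Rane Laboratory with blood-induced P. berghei infections in mice, five animals per group. A cure is a mouse surviving to 60 days postinfection. Deaths before day 6 are recorded separately as toxic deaths. Activity is scored from the increase in mean survival time over untreated controls, and counts as active when treated MST is more than twice control MST.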

In data set [4] the test system is Plasmodium berghei. Put plainly: Blood schizonticidal antimalarial activity in the trophozoite-induced Plasmodium berghei infection in mice (Mus musculus) at 20 mg/kg. Also on record: unit not given beside the values. The class given is functional. Put shortly: (§1)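 Run at the Rane Laboratory in mice infected with blood-induced P. berghei, five animals per group. Activity is the increase in mean survival time over untreated infected controls. A compound counts as active when treated-group MST is more than twice the control MST. Cures are mice surviving at 60 days postinfection.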

Data set [5] relates to Mus musculus. Description: Suppressive blood schizonticidal antimalarial activity evaluated in the trophozoite-induced Plasmodium berghei infection in mice (Mus musculus) at a dose 320 mg/kg. The class given is functional. Put shortly: as §1
Data set [6] concerns Plasmodium cynomolgi. Description: Cures in Plasmodium cynomolgi infected Rhesus monkeys (Macaca mulatta) on 0.316 mg/kg/day after 7 days; cured 0 of 2. It is filed as functional.
Data set [7] concerns Mus musculus. Put plainly: (§2) Suppressive blood schizonticidal antimalarial activity evaluated in the trophozoite-induced Plasmodium berghei infection in mice (Mus musculus) at a dose 80 mg/kg. It is filed as functional. Also on record: unit not given beside the values. The procedure, abridged:
as §1

Data set [8] deals with Mus musculus. Description: Suppressive blood schizonticidal antimalarial activity evaluated in the trophozoite-induced Plasmodium berghei infection in mice (Mus musculus) at a dose 40 mg/kg. The class given is functional. Also on record: unit not given beside the values. Put shortly:
as §1

Data set [9] has as its system Mus musculus. Put plainly: (§3) Suppressive blood schizonticidal antimalarial activity evaluated in the trophozoite-induced Plasmodium berghei infection in mice (Mus musculus) at a dose 160 mg/kg. The class given is functional. The procedure, abridged: as §1
Data set [10] concerns Plasmodium berghei. Description: (§4) Suppressive blood schizonticidal antimalarial activity evaluated in the trophozoite-induced Plasmodium berghei infection in mice (Mus musculus) at a dose 640 mg/kg given as number of toxic deaths. The class given is toxicity, organism-based. Further details: dose 640 mg/kg. The note with it: in vivo. Put shortly:
(§5)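 Rane Laboratory mouse test with blood-induced P. berghei infection, five mice per group. Toxic deaths are deaths occurring before the 6th day postinfection.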

Data set [11] has as its system Mus musculus. Description: Suppressive blood schizonticidal antimalarial activity evaluated in the trophozoite-induced Plasmodium berghei infection in mice (Mus musculus) at a dose 10 mg/kg. The class given is functional. Put shortly:
as §1

The subject of data set [12] is Mus musculus. Put plainly: Suppressive blood schizonticidal antimalarial activity evaluated in the trophozoite-induced Plasmodium berghei infection in mice (Mus musculus) at a dose 320 mg/kg given as no. of toxic deaths. The class given is functional. Put shortly:
as §5

In data set [13] the test system is Plasmodium cynomolgi. Description: Cures in Plasmodium cynomolgi infected Rhesus monkeys (Macaca mulatta) on 10.0 mg/kg/day after 7 days; cured 1 of 1. It is filed as functional.
Data set [14] relates to Mus musculus. The description is as §2. The class given is ADME, organism-based. Also on record: dose 80 mg/kg. The note with it: in vivo. Put shortly: as §1
The subject of data set [15] is Plasmodium cynomolgi. Description: Cures in Plasmodium cynomolgi infected Rhesus monkeys (Macaca mulatta) on 0.316 mg/kg/day after 7 days; cures 2 of 2. It is filed as functional.
The test system of data set [16] is Plasmodium cynomolgi. Description: Cures in Plasmodium cynomolgi infected Rhesus monkeys (Macaca mulatta) on 1 mg/kg/day after 7 days; cured 3 of 3. The class given is functional.
The test system of data set [17] is Mus musculus. The description is as §3. It is filed as ADME, organism-based. Further details: dose 160 mg/kg. The note with it: in vivo. The procedure, abridged: as §1
In data set [18] the test system is Plasmodium cynomolgi. Put plainly: Cures in Plasmodium cynomolgi infected Rhesus monkeys (Macaca mulatta) on 0.1 mg/kg/day after 7 days (x7); cured 0 of 2. It is filed as functional.
The subject of data set [19] is Plasmodium cynomolgi. Put plainly: Cures in Plasmodium cynomolgi infected Rhesus monkeys (Macaca mulatta) on 1 mg/kg/day after 7 days; cured 1 of 1. The class given is functional.
Data set [20] has as its system Plasmodium cynomolgi. Description: Cures in Plasmodium cynomolgi infected Rhesus monkeys (Macaca mulatta) on 0.316 mg/kg/day after 7 days; cured 1 of 2. The class given is functional.
The test system of data set [21] is Mus musculus. Described as §4. Further details: dose 640 mg/kg. It is filed as ADME, organism-based. The settings on record: in vivo. The procedure, abridged:
as §5

Data set [22] deals with Mus musculus. Description: Suppressive blood schizonticidal antimalarial activity evaluated in the trophozoite-induced Plasmodium berghei infection in mice (Mus musculus) at a dose 160 mg/kg given as no. of toxic deaths. It is filed as functional. Put shortly: as §5

As for `COc1cc(NC(C)CCCN)c2nccc(C)c2c1` (stereo not given), the values for the Cures/no. of animals with Plasmodium cynomolgi [1], in the data set on Plasmodium cynomolgi [2] and in the data set on Plasmodium cynomolgi [6] were 2, 2 and 0, respectively. This compound yielded a Cures with Mus musculus [3] of 3. Besides, the “Delta MST” value is 3.1 in the data set with Plasmodium berghei [4]; 10 with Mus musculus [5]; 5.5 in the data set on Mus musculus [7]; 4.9 with Mus musculus [8]; 9 with Mus musculus [9].
For the compound `CCCOc1c(OC)cc(NC(C)CCCN)c2ncccc12` (stereo not given), the Toxic deaths was determined as 5 with Plasmodium berghei [10], 5 in the data set on Mus musculus [12], 1 in the data set on Mus musculus [14] and 5 in the data set with Mus musculus [17]. Besides, the results for the “Delta MST” value in the data set on Mus musculus [11], in the data set with Plasmodium berghei [4] and with Mus musculus [8] were 3.7, 4.5 and 8.3, respectively. Besides, the Cures/no. of animals in the data set on Plasmodium cynomolgi [13] came out at 1; with Plasmodium cynomolgi [15] it was 2; in the data set with Plasmodium cynomolgi [16], 3; in the data set with Plasmodium cynomolgi [18], 0.
Take `CCCCCOc1c(OC)cc(NC(C)CCCN)c2ncccc12` (stereo not given): the Cures/no. of animals with Plasmodium cynomolgi [19] was found to be 1; in the data set with Plasmodium cynomolgi [20], 1; in the data set on Plasmodium cynomolgi [18], 0. Also, the “Delta MST” value in the data set on Mus musculus [11] was 4.3; in the data set on Plasmodium berghei [4], 4.7; in the data set on Mus musculus [7], 4.7; with Mus musculus [8], 6.1. Also, the Toxic deaths with Mus musculus [21] is recorded as 2; in the data set with Mus musculus [12] it was 5; with Mus musculus [22], 4.
